Key:
Assay type in all cases: functional
[1] = system: Rattus norvegicus; assay: Effect on heart rate of spontaneously hypertensive rats, 10 hr after peroral administration at 50 mg/kg; settings: route oral
Summary of the method: (§1)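 Heart rate was derived from the pulsatile arterial pressure signal in conscious catheterized male SHR (22-24 weeks, 250-350 g), with continuous monitoring sampled 3 min per 30 min. Drug was given by gavage as a 4% gum acacia suspension at 2 mL/kg, dose as free base, to groups of 3-4 rats with mean pressure >150 mmHg. Individual 30-min means were compared with pretreatment values.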

[2] = system: Rattus norvegicus; assay: Maximum percent decrease in heart rate of spontaneously hypertensive rats, 10 hr after peroral administration of 50 mg/kg of compound; settings: route oral; summary of the method: as §1
[3] = system: Rattus norvegicus; assay: Effect on heart rate of spontaneously hypertensive rats, 2 hr after peroral administration at 50 mg/kg; settings: route oral; summary of the method: as §1
[4] = system: Rattus norvegicus; assay: Effect on heart rate of spontaneously hypertensive rats, 24 hr after peroral administration at 50 mg/kg; settings: route oral; summary of the method: as §1
[5] = system: Rattus norvegicus; assay: Effect on heart rate of spontaneously hypertensive rats, 2 hr after peroral administration of 10 mg/kg of compound; settings: route oral; summary of the method: as §1
[6] = system: Rattus norvegicus; assay: Effect on heart rate of spontaneously hypertensive rats, 24 hr after peroral administration of 10 mg/kg of compound; settings: route oral; summary of the method: as §1
[7] = system: Rattus norvegicus; assay: Maximum percent decrease in heart rate of spontaneously hypertensive rats, 6 hours after peroral administration of 50 mg/kg of compound; settings: route oral
Summary of the method: (§2)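 Conscious male SHR (Kyoto-Wistar origin, 22-24 weeks, 250-350 g; mean BP >150 mmHg, pulse pressure >25 mmHg) with indwelling catheters, ~0.8 mL heparinized saline/day. Dosed by gavage as a 4% gum acacia suspension, 2 mL/kg, free-base doses, 3-4 rats per group. Heart rate was derived from the pulsatile pressure signal, sampled 3 min every 30 min, and 30-min means were compared with pretreatment values.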

[8] = system: Rattus norvegicus; assay: Effect on heart rate of spontaneously hypertensive rats, 10 hr after peroral administration of 10 mg/kg of compound; settings: route oral; summary of the method: as §1
[9] = system: Rattus norvegicus; assay: Maximum percent decrease in heart rate of spontaneously hypertensive rats, 24 hours after peroral administration of 50 mg/kg of compound; settings: route oral; summary of the method: as §1
[10] = system: Rattus norvegicus; assay: Max effect on heart rate of spontaneously hypertensive rats, 3-5 hr after peroral administration of 3 mg/kg of compound; significant decrease observed on 2nd and 3rd days; settings: route oral; summary of the method: as §1
[11] = system: Rattus norvegicus; assay: (§3) Max effect on heart rate of spontaneously hypertensive rats, 3-5 hr after peroral administration of 3 mg/kg of compound; settings: route oral; summary of the method: as §1
[12] = system: Rattus norvegicus; assay: Max effect on heart rate of spontaneously hypertensive rats, 3-5 hr after peroral administration of 10 mg/kg of compound; significant decrease observed on 2nd and 3rd days; settings: route oral; summary of the method: as §1
[13] = system: Rattus norvegicus; assay: as §3; settings: route oral; summary of the method: as §1; remark: listed apart in the source
[14] = system: Rattus norvegicus; assay: Max effect on heart rate of spontaneously hypertensive rats, 3-5 hr after peroral administration of 10 mg/kg of compound; settings: route oral; summary of the method: as §1
[15] = system: Rattus norvegicus; assay: Maximum percent decrease in heart rate of spontaneously hypertensive rats, 8 hours after peroral administration of 50 mg/kg of compound; settings: route oral; summary of the method: as §2
[16] = system: Rattus norvegicus; assay: Maximum percent decrease in heart rate of spontaneously hypertensive rats, 10 hours after peroral administration of 50 mg/kg of compound; settings: route oral; summary of the method: as §1
[17] = system: Rattus norvegicus; assay: Effect on heart rate of spontaneously hypertensive rats, 18 hr after peroral administration of 50 mg/kg of compound; settings: route oral; summary of the method: as §1
[18] = system: Rattus norvegicus; assay: Maximum percent decrease in heart rate of spontaneously hypertensive rats, 4 hours after peroral administration of 50 mg/kg of compound; settings: route oral; summary of the method: as §1
[19] = system: Rattus norvegicus; assay: Maximum percent decrease in heart rate of spontaneously hypertensive rats, 2 hours after peroral administration of 50 mg/kg of compound; settings: route oral; summary of the method: as §1
[20] = system: Rattus norvegicus; assay: Maximum percent decrease in heart rate of spontaneously hypertensive rats, 4 hr after peroral administration of 50 mg/kg of compound; settings: route oral; summary of the method: as §1
[21] = system: Rattus norvegicus; assay: Blood pressure rating in spontaneously hypertensive rats, 2 hr after peroral administration of 50 mg/kg of compound; settings: route oral
Summary of the method: (§4)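 Conscious male SHR (Kyoto-Wistar origin, 22-24 weeks, 250-350 g) with indwelling catheters, given about 160 units heparin/day in saline. Only rats with mean blood pressure >150 mmHg and pulse pressure >25 mmHg were used, in groups of 3-4. Dosing was oral gavage at 2 mL/kg in 4% gum acacia suspension, as free base. Pressure was sampled 3 min of every 30 min, and 30-min means were compared with pretreatment values.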

[22] = system: Rattus norvegicus; assay: Maximum percent decrease in heart rate of spontaneously hypertensive rats, 3 hours after peroral administration of 50 mg/kg of compound; settings: route oral; summary of the method: as §1
[23] = system: Rattus norvegicus; assay: Blood pressure rating in spontaneously hypertensive rats, 10 hr after peroral administration of 50 mg/kg of compound; settings: route oral; summary of the method: as §4
[24] = system: Rattus norvegicus; assay: Blood pressure rating in spontaneously hypertensive rats, 24 hr after peroral administration of 50 mg/kg of compound; settings: route oral; summary of the method: as §4
[25] = system: Rattus norvegicus; assay: Maximum percent decrease in heart rate of spontaneously hypertensive rats, 5 hours after peroral administration of 50 mg/kg of compound; settings: route oral; summary of the method: as §2
[26] = system: Rattus norvegicus; assay: Effect on heart rate of spontaneously hypertensive rats, 24 hr after peroral administration of 3 mg/kg of compound; settings: route oral; summary of the method: as §1
[27] = system: Rattus norvegicus; assay: Effect on heart rate of spontaneously hypertensive rats, 10 hr after peroral administration of 3 mg/kg of compound; settings: route oral; summary of the method: as §1
[28] = system: Rattus norvegicus; assay: Effect on heart rate of spontaneously hypertensive rats, 2 hr after peroral administration of 3 mg/kg of compound; settings: route oral; summary of the method: as §1
[29] = species on record: Rattus norvegicus; assay: Dose required to lower blood pressure by 30mmHg, 5-h post treatment
Summary of the method: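 Conscious male SHR (22-24 weeks, 250-350 g) with indwelling catheters for continuous blood pressure and heart rate monitoring; only rats with mean pressure >150 mmHg and pulse pressure >25 mmHg were used. Oral gavage of a suspension in 4% gum acacia (2 mL/kg), doses as free base, groups of 3-4. Mean pressure was sampled 3 min per 30 min and compared with pretreatment; the value is the dose lowering pressure by 30 mmHg at 5 h.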

[30] = system: Rattus norvegicus; assay: Effect on heart rate of spontaneously hypertensive rats, 18 hr after peroral administration of 10 mg/kg of compound; settings: route oral; summary of the method: as §1
[31] = system: Rattus norvegicus; assay: Maximum percent decrease in heart rate of spontaneously hypertensive rats, 8 hr after peroral administration of 50 mg/kg of compound; settings: route oral; summary of the method: as §2
[32] = system: Rattus norvegicus; assay: Maximum percent decrease in heart rate of spontaneously hypertensive rats, 28 hours after peroral administration of 50 mg/kg of compound; settings: route oral; summary of the method: as §1
[33] = system: Rattus norvegicus; assay: Effect on heart rate of spontaneously hypertensive rats,18hours after peroral administration of 50 mg/kg of compound; settings: route oral; summary of the method: as §1
[34] = system: Rattus norvegicus; assay: Maximum effect on heart rate of spontaneously hypertensive rats, 3-5 hr after peroral administration of 10 mg/kg of compound; settings: route oral; summary of the method: as §1
[35] = system: Rattus norvegicus; assay: Maximum effect on heart rate of spontaneously hypertensive rats, 18 hours after peroral administration of 10 mg/kg of compound; settings: route oral; summary of the method: as §1
[36] = system: Rattus norvegicus; assay: Effect on heart rate of spontaneously hypertensive rats, 24 hours after peroral administration of 50 mg/kg of compound; settings: route oral; summary of the method: as §1
[37] = system: Rattus norvegicus; assay: Effect on heart rate of spontaneously hypertensive rats,24hours after peroral administration of 10 mg/kg of compound; settings: route oral; summary of the method: as §1

Nc1nc2nc(CO)ncc2cc1-c1c(Cl)cccc1Cl
Activity rating [1]: 1
Decrease [2]: 17%
Activity rating [3]: 0
Activity rating [4]: 1

Cc1ncnc2nc(N)c(-c3c(Cl)cccc3Cl)cc12
Activity rating [5]: 0
Activity rating [6]: 0
Decrease [7]: 26%
Activity rating [8]: 0
Activity rating [1]: 2
Activity rating [3]: 2

Nc1nc2ncncc2cc1-c1c(Cl)cccc1Cl
Decrease [9]: 22%
Activity rating [10]: 0
Activity rating [11]: 0
Activity rating [12]: 0
Activity rating [13]: 0
Activity rating [1]: 0
Activity rating [3]: 0
Activity rating [14]: 0
Activity rating [4]: 2

Cc1ncc2cc(-c3ccc(Cl)cc3Cl)c(N)nc2n1
Decrease [15]: 13%
Activity rating [1]: 1
Activity rating [3]: 0
Activity rating [4]: 1

Cc1cccc(Cl)c1-c1cc2cncnc2nc1N
Decrease [16]: 21%
Activity rating [1]: 2
Activity rating [3]: 1
Activity rating [17]: 1

Cc1ncc2cc(-c3ccccc3C)c(N)nc2n1
Decrease [18]: 22%
Activity rating [1]: 1
Activity rating [3]: 1
Activity rating [4]: 1

Cc1ccccc1-c1cc2cncnc2nc1N
Activity rating [5]: 0
Activity rating [6]: 0
Activity rating [8]: 0
Decrease [19]: 18%
Activity rating [1]: 1
Activity rating [3]: 1
Activity rating [4]: 0

Cc1ncc2cc(-c3ccccc3Br)c(N)nc2n1
Decrease [20]: 19%
Activity rating [1]: 1
Activity rating [3]: 1
Activity rating [14]: 0
Activity rating [4]: 0

Nc1nc2ncncc2cc1-c1ccccc1I
Decrease [15]: 11%
Activity rating [1]: 0
Activity rating [3]: 0
Activity rating [4]: 1

COCc1ncc2cc(-c3c(Cl)cccc3Cl)c(N)nc2n1
Activity rating [21]: 1
Decrease [22]: 14%
Activity rating [23]: 1
Activity rating [24]: 1

Cc1ncc2cc(-c3c(C)cccc3Cl)c(N)nc2n1
Activity rating [5]: 2
Activity rating [8]: 2
Activity rating [1]: 2
Activity rating [3]: 1
Activity rating [17]: 2
Decrease [25]: 30%

Cc1ncc2cc(-c3c(Cl)cccc3Cl)c(N)nc2n1
Activity rating [5]: 1
Activity rating [6]: 1
Decrease [16]: 32%
Activity rating [8]: 1
Activity rating [26]: 1
Activity rating [27]: 1
Activity rating [28]: 1
ED30 [29]: 17 mg/kg
LD50 [29]: > 7000 mg/kg
Activity rating [1]: 3
Activity rating [3]: 1
Activity rating [4]: 3

Cc1nc(C)c2cc(-c3ccccc3C)c(N)nc2n1
Decrease [15]: 11%
Activity rating [1]: 0
Activity rating [3]: 0
Activity rating [4]: 0

Cc1ncc2cc(-c3c(Br)cccc3Br)c(N)nc2n1
Activity rating [5]: 1
Decrease [7]: 28%
Activity rating [8]: 2
Activity rating [1]: 2
Activity rating [30]: 1
Activity rating [3]: 2
Activity rating [4]: 2

Cc1ncc2cc(-c3c(C)cccc3Br)c(N)nc2n1
Activity rating [1]: 1
Activity rating [3]: 0
Activity rating [4]: 0
Decrease [25]: 18%

Cc1nc(C)c2cc(-c3c(Cl)cccc3Cl)c(N)nc2n1
Decrease [7]: 32%
Activity rating [1]: 3
Activity rating [3]: 2
Activity rating [17]: 2

Cc1ncc2cc(-c3ccccc3Cl)c(N)nc2n1
Decrease [31]: 16%
Activity rating [1]: 1
Activity rating [3]: 0
Activity rating [4]: 1

CCc1ccccc1-c1cc2cncnc2nc1N
Decrease [19]: 33%
Activity rating [1]: 0
Activity rating [3]: 3
Activity rating [4]: 0

Cc1cc(C)c(-c2cc3cnc(C)nc3nc2N)c(C)c1
Decrease [19]: 18%
Activity rating [1]: 0
Activity rating [3]: 1
Activity rating [4]: 0

Cc1cccc(C)c1-c1cc2cncnc2nc1N
Decrease [22]: 12%
Activity rating [1]: 0
Activity rating [3]: 1

Nc1nc2ncncc2cc1-c1c(Cl)cccc1Br
Activity rating [5]: 1
Activity rating [6]: 1
Activity rating [8]: 1
Decrease [32]: 28%
Activity rating [1]: 2
Activity rating [33]: 1
Activity rating [3]: 1

Nc1nc2ncncc2cc1-c1ccccc1Br
Activity rating [1]: 1
Activity rating [3]: 0
Activity rating [14]: 0
Activity rating [17]: 1
Decrease [25]: 16%

Cc1ncc2cc(-c3c(Cl)cccc3Br)c(N)nc2n1
Activity rating [34]: 1
Activity rating [1]: 2
Activity rating [3]: 2
Activity rating [4]: 2
Decrease [25]: 26%
Activity rating [35]: 0

Nc1nc2ncncc2cc1-c1ccccc1Cl
Activity rating [36]: 0
Activity rating [1]: 0
Activity rating [3]: 0

Nc1ncc2cc(-c3c(Cl)cccc3Cl)c(N)nc2n1
Decrease [9]: 18%
Activity rating [5]: 0
Activity rating [37]: 1
Activity rating [8]: 0
Activity rating [1]: 1
Activity rating [3]: 0
Activity rating [4]: 2

Clc1cccc(Cl)c1NC1=NCCN1 [CLONIDINE]
Activity rating [26]: 2
Activity rating [28]: 0

From ChEMBL document CHEMBL1121810, “Antihypertensive activity of 6-arylpyrido[2,3-d]pyrimidin-7-amine derivatives” (1981)
